Assay results as given in paper PMC12597218 (Chemmedchem, 2025).
Values after ≈ are worked out from the molar mass of the structure shown.

Columns and labels:
[1] = tested on: Nrf2 (ARE stimulation) in HEK293‐ARE‐Luc reporter cell line; experiment: Intracellular Nrf2 activation assay; assay type: cell-based; conditions: 24 h; for Nrf2 activity, fold change in luminescence intensity compared with the control group: test sample 10 μM, n = 3; for Intracellular Nrf2 activating effect at lower concentration (dose‐dependency): 5 μM
Summary of the method: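 HEK293‐ARE‐Luc (NRF2/ARE luciferase stable line) cells (2.0 × 10⁴/well) were grown 24 h, then given test compound in DMSO (1, 2.5, 5 or 10 μM) for 24 h. One‐step luciferase reagent was added for 15 min at room temperature and luminescence read. Activation is expressed as the luminescence ratio to vehicle control, n = 3. tBHQ served as reference.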

[2] = tested on: HEK293‐ARE‐Luc cells; experiment: Cytotoxicity; assay type: cell-based; conditions: concentrations up to 50 μM
Summary of the method: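 HEK293‐ARE‐Luc cells (5.0 × 10⁴/well; DMEM, 10% FBS, 37 °C, 5% CO₂) were grown 24 h, then exposed to test compound added in DMSO for 24 h. CCK‐8 (WST‐8) reagent was added for 4 h and absorbance read at 420 nm. Cell viability was calculated, n = 3.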

[3] = target: Keap1‐DC domain and the ETGE‐motif fragment peptide of Nrf2 (Homo sapiens, UniProt Q14145); experiment: Fluorescence polarization; assay type: binding
Keap1‐DC domain and the ETGE‐motif fragment peptide of Nrf2, sequence (Q14145 2-624 limits assumed): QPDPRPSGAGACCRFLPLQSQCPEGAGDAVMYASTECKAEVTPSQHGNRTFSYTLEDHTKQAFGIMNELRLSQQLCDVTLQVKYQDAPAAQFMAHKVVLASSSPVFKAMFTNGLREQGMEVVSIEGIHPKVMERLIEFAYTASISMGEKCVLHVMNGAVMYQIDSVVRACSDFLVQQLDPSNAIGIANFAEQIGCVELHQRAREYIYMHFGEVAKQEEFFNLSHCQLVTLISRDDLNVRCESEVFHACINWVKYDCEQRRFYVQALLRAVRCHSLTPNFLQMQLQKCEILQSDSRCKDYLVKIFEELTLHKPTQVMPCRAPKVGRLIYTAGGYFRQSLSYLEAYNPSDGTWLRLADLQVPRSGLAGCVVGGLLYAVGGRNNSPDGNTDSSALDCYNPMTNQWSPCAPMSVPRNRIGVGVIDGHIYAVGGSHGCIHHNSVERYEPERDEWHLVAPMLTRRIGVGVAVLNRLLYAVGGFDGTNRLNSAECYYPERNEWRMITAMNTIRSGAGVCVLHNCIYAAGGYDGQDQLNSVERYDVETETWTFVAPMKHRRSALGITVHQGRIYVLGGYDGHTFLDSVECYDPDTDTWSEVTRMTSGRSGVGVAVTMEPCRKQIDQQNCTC
Summary of the method: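 Fluorescence polarization read-out, using a commercial Keap1–Nrf2 inhibitor screening kit run according to the manufacturer's protocol with slight modifications.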

[4] = Solubility in PBS; assay type: physicochemical; conditions: 37 °C, pH 7.4, aqueous buffer, kinetic from dmso stock
Summary of the method: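 A 10 mM DMSO stock of test compound was diluted into PBS and rotated at 1,000 rpm, 37 °C, for 4 h. The solution was filtered through a 0.45 μm PVDF membrane by centrifugation. […] Two technical replicates.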

[5] = Parallel artificial membrane permeability assay; assay type: in vitro ADME; conditions: PAMPA
[6] = Metabolic stability in human liver microsomes; assay type: in vitro ADME; conditions: pH 7.4
Summary of the method: (§1)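 Test compound (1 μM) with human or mouse liver microsomes (0.2 mg mL⁻¹), 1 mM EDTA and 0.1 M phosphate (pH 7.4) was preincubated 5 min. Reaction was started with 1 mM NADPH (final) and run 30 min at 37 °C. Samples were quenched in acetonitrile with methyltestosterone internal standard, and parent loss versus time zero was measured by LC–MS/MS. CLint was scaled using 48.8/45.4 mg protein per g liver and 25.7/87.5 g liver per kg (human/mouse). Two technical replicates.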

[7] = Metabolic stability in mouse liver microsomes; assay type: in vitro ADME; conditions: pH 7.4
Summary of the method: as §1

[8] = Protein binding ratio; assay type: in vitro ADME; conditions: bovine, 10% FBS (fetal bovine serum), pH 7.4
Summary of the method: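 Test compound (1 μM) in 10% FBS (150 μL) was dialysed against 150 μL of 0.1 M phosphate buffer (pH 7.4) across a 12–14 kDa MWCO membrane, 37 °C, 6 h, 80 rpm. Buffer and serum samples were matrix‐matched, precipitated with acetonitrile/IS, and analysed by LC‐MS/MS. fu = C_buffer/C_plasma. Two technical replicates.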

[9] = tested on: HO‐1 and NQO1 mRNA; experiment: Nrf2 target gene mRNA expression in RAW264.7 cells; assay type: cell-based, Murine; conditions: 8 h
Summary of the method: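 RAW264.7 murine macrophage‐like cells (DMEM, 10% FBS, 37 °C, 5% CO₂) were treated with test compound for 8 h. HO‐1 and NQO1 mRNA were then measured by quantitative real‐time RT‐PCR with gene‐specific primers, with GAPDH primers also listed. Experiments were independent, at least three times. Mean ± SD.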

[10] = tested on: LPS‐stimulated RAW264.7 cells; experiment: Anti‐inflammatory effect in LPS‐stimulated RAW264.7 cells; assay type: cell-based, Murine; conditions: RAW264.7, pretreated 8 h
Summary of the method: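 For NO, RAW264.7 cells (5 × 10⁵ cells/500 μL; DMEM, 10% FBS, 37 °C, 5% CO₂) were treated with test compound, given LPS (1 μg mL⁻¹) after 8 h, and incubated 16 h at 37 °C. Supernatant was mixed with Griess reagent and absorbance read at 540 nm. NO was quantified against a NaNO₂ standard. Mean ± SD.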

[11] = LPS 1 μg mL^−1, ELISA and RT‐PCR

Compound: CCOc1ccc(S(=O)(=O)Nc2cc(CC(=O)Nc3ccccc3)c(NS(=O)(=O)c3ccc(OCC)cc3)c3ccccc23)cc1 [Compound 5h, 2‐(1,4‐Bis((4‐ethoxyphenyl)sulfonamido)naphthalen‐2‐yl)‐N‐phenylacetamide]
- Nrf2 activity, fold change in luminescence intensity compared with the control group [1]: no effect on Nrf2 activity

Compound: CCOc1ccc(S(=O)(=O)Nc2cc(CC(=O)N3CCCC3)c(NS(=O)(=O)c3ccc(OCC)cc3)c3ccccc23)cc1 [Compound 5i, N,N′‐(2‐(2‐Oxo‐2‐(pyrrolidin‐1‐yl)ethyl)naphthalene‐1,4‐diyl)bis(4‐ethoxybenzenesulfonamide)]
- Intracellular Nrf2 activating effect at lower concentration (dose‐dependency) [1]: notable activity
- Cytotoxicity (WST‐8 assay) [2]: did not exhibit cytotoxicity
- IC50 [3]: 1.07 ± 0.04 µM
- solubility at 4 h [4]: 2.65 µM (≈ 1.69 µg/mL)
- Papp at 4 h [5]: 3.06 ×10⁻⁶ cm/s
- CLint scaled at 1 μM [6]: 546 mL/min/kg
- CLint scaled at 1 μM [7]: 2290 mL/min/kg
- fraction unbound at 6 h, 1 μM [8]: < 0.0342
- NQO1 mRNA expression, increase ([9]; 12.5 µM and higher concentrations): approximately 50 fold
- HO‐1 mRNA expression ([9]; 12.5 μM): significantly upregulated
- HO‐1 mRNA expression at higher concentrations ([9]; concentrations above 12.5 μM): downregulated the gene relative to the peak expression
- CCL2 expression [10, 11]: dose‐dependent reduction
- TNF‐α expression [10, 11]: dose‐dependent reduction
- Nitric oxide (NO) level ([10]; LPS 1 μg mL^−1, Griess reagent): dose‐dependent reduction
- iNOS expression ([10]; LPS 1 μg mL^−1, RT‐PCR): dose‐dependent reduction

Compound: CCOc1ccc(S(=O)(=O)Nc2cc(CC(=O)N3CCCCC3)c(NS(=O)(=O)c3ccc(OCC)cc3)c3ccccc23)cc1 [Compound 5j, N,N′‐(2‐(2‐Oxo‐2‐(piperidin‐1‐yl)ethyl)naphthalene‐1,4‐diyl)bis(4‐ethoxybenzenesulfonamide)]
- Intracellular Nrf2 activating effect at lower concentration (dose‐dependency) [1]: notable activity
- Nrf2 activity, fold change in luminescence intensity compared with the control group [1]: notable Nrf2 activation effects
- IC50 [3]: 2.43 ± 0.17 µM

Compound: Cc1cc(=O)n(-c2ccccc2)n1C [antipyrine]
- Papp at 4 h [5]: 23.1 ×10⁻⁶ cm/s

Compound: COCCc1ccc(OCC(O)CNC(C)C)cc1 (stereo not shown) [metoprolol]
- Papp at 4 h [5]: 1.85 ×10⁻⁶ cm/s

Compound: CC(C)(C)c1cc(O)ccc1O [tBHQ, tert‐butylhydroquinone, reference compound]
- Nrf2 activity, fold change in luminescence intensity compared with the control group [1]: approximately tenfold
